Test results from ChEMBL document CHEMBL4219023, “Synthesis and biological activity of novel tert-amylphenoxyalkyl (homo)piperidine derivatives as histamine H3R ligands” (Bioorg Med Chem, 2017).
Activity calls are given as the source filed them. No cut-off for these calls is given here.

What was measured:
Histamine H3 receptor [1] = biological target: T1, Histamine H3 receptor (Homo sapiens, UniProt Q9Y5N1); experiment: Displacement of [125I]Iodoproxyfan from recombinant human histamine H3 receptor expressed in CHOK1 cell membranes after 90 mins
T1 sequence (Q9Y5N1 whole entry): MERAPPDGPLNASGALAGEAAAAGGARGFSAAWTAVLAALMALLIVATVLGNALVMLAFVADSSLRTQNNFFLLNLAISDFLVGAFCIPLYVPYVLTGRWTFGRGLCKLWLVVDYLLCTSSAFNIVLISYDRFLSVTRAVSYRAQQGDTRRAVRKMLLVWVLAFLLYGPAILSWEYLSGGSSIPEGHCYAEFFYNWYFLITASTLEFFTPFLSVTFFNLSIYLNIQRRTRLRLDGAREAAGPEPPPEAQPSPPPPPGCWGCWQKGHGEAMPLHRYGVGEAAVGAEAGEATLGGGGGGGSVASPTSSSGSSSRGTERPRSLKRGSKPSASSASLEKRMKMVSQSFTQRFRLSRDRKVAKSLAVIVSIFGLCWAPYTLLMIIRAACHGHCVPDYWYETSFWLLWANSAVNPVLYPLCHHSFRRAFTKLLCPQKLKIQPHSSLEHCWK
Procedure, shortened: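 Membranes of CHO-K1 cells expressing hH3R were incubated 90 min at 25 °C, shaken at 250 rpm, with [125I]iodoproxyfan (16–50 pM) and test compound. Nonspecific binding was defined with 1 μM imetit. Separation by filtration on PEI-treated GF/B filters. Ki obtained from IC50 by Cheng-Prusoff.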

Mus musculus [2] = experiment: Anticonvulsant activity in CF-1 albino mouse assessed as protection against maximal electroshock-induced seizures at 30 mg/kg, ip after 0.5 hrs; format: functional, organism-based
Procedure, shortened: (§1)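 Male CF-1 albino mice received compound i.p. as a suspension in 0.5% methylcellulose (30, 100 or 300 mg/kg). Maximal electroshock seizure test read 0.5 h and 4 h after dosing. Result given as animals protected/animals tested.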

Mus musculus [3] = experiment: Anticonvulsant activity in CF-1 albino mouse assessed as protection against maximal electroshock-induced seizures at 30 mg/kg, ip after 4 hrs; format: functional, organism-based; procedure, shortened: as §1
Mus musculus [4] = experiment: Anticonvulsant activity in CF-1 albino mouse assessed as protection against maximal electroshock-induced seizures at 100 mg/kg, ip after 0.5 hrs; format: functional, organism-based; procedure, shortened: as §1
Mus musculus [5] = experiment: Anticonvulsant activity in CF-1 albino mouse assessed as protection against maximal electroshock-induced seizures at 100 mg/kg, ip after 4 hrs; format: functional, organism-based; procedure, shortened: as §1
Mus musculus [6] = experiment: Anticonvulsant activity in CF-1 albino mouse assessed as protection against maximal electroshock-induced seizures at 300 mg/kg, ip after 0.5 hrs; format: functional, organism-based; procedure, shortened: as §1
Mus musculus [7] = experiment: Anticonvulsant activity in CF-1 albino mouse assessed as protection against subcutaneous pentetrazole-induced seizures at 30 mg/kg, ip after 0.5 hrs; format: functional, organism-based
Mus musculus [8] = experiment: Anticonvulsant activity in CF-1 albino mouse assessed as protection against subcutaneous pentetrazole-induced seizures at 30 mg/kg, ip after 4 hrs; format: functional, organism-based
Mus musculus [9] = experiment: Anticonvulsant activity in CF-1 albino mouse assessed as protection against subcutaneous pentetrazole-induced seizures at 100 mg/kg, ip after 0.5 hrs; format: functional, organism-based
Mus musculus [10] = experiment: Anticonvulsant activity in CF-1 albino mouse assessed as protection against subcutaneous pentetrazole-induced seizures at 100 mg/kg, ip after 4 hrs; format: functional, organism-based
Mus musculus [11] = experiment: Neurotoxicity in CF-1 albino mouse assessed as unable to grasp at 100 mg/kg, ip after 0.5 hrs by rotarod test; format: toxicity, organism-based; details: in vivo
Procedure, shortened: (§2)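 Anticonvulsant Screening Program (NINDS) Phase 1 neurotoxicity screen in male albino CF-1 mice. Compounds were given i.p. as suspensions in 0.5% methylcellulose at 30, 100 and/or 300 mg/kg, and animals were observed 0.5 h and 4 h after dosing. The rotarod test was scored as number of animals showing toxicity over number tested, with the kind of toxicity recorded: inability to grasp rotorod, death, diarrhea, continuous seizure activity, loss of righting reflex, myoclonic jerks or tremors.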

Mus musculus [12] = experiment: Neurotoxicity in CF-1 albino mouse at 30 mg/kg, ip after 4 hrs by rotarod test; format: toxicity, organism-based; details: in vivo
Procedure, shortened: (§3)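 Male CF-1 mice were dosed i.p. with compound suspended in 0.5% methylcellulose (30, 100 or 300 mg/kg). Neurotoxicity was scored by rotarod 0.5 h and 4 h after dosing, as animals showing toxicity/animals tested. Type of toxicity was noted, e.g. inability to grasp the rod, tremors, death.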

Mus musculus [13] = experiment: Neurotoxicity in CF-1 albino mouse at 100 mg/kg, ip after 4 hrs by rotarod test; format: toxicity, organism-based; details: in vivo; procedure, shortened: as §3
Mus musculus [14] = experiment: Neurotoxicity in CF-1 albino mouse at 300 mg/kg, ip after 4 hrs by rotarod test; format: toxicity, organism-based; details: in vivo; procedure, shortened: as §2
[15] = Lipophilicity of compound by RP-TLC analysis; format: physicochemical; details: methanol:acetic acid:water
Procedure, shortened: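 Reversed-phase TLC on RP-18 plates with methanol:acetic acid:water mobile phase (acid constant at 10%, methanol 85–55% in 5% steps). Spots visualised with iodine. RM values were derived from Rf and extrapolated to zero methanol to give RM0.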

Mus musculus [16] = experiment: Neurotoxicity in CF-1 albino mouse assessed as death at 300 mg/kg, ip after 0.5 hrs by rotarod test; details: in vivo
HEK293 = experiment: Cytotoxicity against HEK293 cells assessed as reduction in cell viability after 48 hrs by EZ4U Non-radioactive cell proliferation assay; format: cell-based; details: Homo sapiens, HEK293, 48 h
Procedure, shortened: (§4)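 IMR-32 cells (2×10^4/well) or HEK-293 cells (1.5×10^4/well) in DMEM with 10% FBS were preincubated 24 h at 37 °C, 5% CO2. Compounds from 25 mM DMSO stocks were added at final 0.01–250 μM, with DMSO ≤1%. After 48 h, EZ4U label was added for 5 h and absorbance read at 492 nm.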

IMR-32 = experiment: Cytotoxicity against human IMR32 cells assessed as reduction in cell viability after 48 hrs by EZ4U Non-radioactive cell proliferation assay; format: cell-based; details: IMR-32, 48 h; procedure, shortened: as §4
CYP3A4 = CYP3A4 (Homo sapiens, UniProt P08684); experiment: Activation of recombinant human CYP3A4 using Luciferin-BE as substrate at 25 uM in presence of NADPH by P450-Glo luminescence assay relative to control; format: ADME; details: recombinant human CYP3A4, probe Luciferin-PPXE, in the assay text read “Luciferin-PPXE” for “Luciferin-BE”, read-out: Activity
Chain of CYP3A4 (P08684 whole entry): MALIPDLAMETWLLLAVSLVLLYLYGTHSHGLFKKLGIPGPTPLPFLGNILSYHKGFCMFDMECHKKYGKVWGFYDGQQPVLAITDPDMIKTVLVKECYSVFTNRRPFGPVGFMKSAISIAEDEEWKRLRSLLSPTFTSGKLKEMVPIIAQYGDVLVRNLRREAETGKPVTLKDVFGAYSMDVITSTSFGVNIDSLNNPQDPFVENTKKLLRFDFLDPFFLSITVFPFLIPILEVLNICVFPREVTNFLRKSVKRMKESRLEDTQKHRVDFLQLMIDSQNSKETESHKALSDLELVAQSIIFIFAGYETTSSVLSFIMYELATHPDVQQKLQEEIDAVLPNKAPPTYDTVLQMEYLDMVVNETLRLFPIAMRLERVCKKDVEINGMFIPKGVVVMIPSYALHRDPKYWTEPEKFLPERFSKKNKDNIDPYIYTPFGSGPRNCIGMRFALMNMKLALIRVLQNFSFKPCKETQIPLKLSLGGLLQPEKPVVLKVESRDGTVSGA
Procedure, shortened: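 Recombinant human CYP3A4 P450-Glo luminescence assay: enzyme converts luciferin substrate to D-luciferin, then firefly luciferase is added and light output read as a measure of CYP3A4 activity. Final ligand concentrations 0.025–25 μM.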

Mus musculus [17] = experiment: Neurotoxicity in CF-1 albino mouse at 30 mg/kg, ip after 0.5 hrs by rotarod test; format: toxicity, organism-based; details: in vivo; procedure, shortened: as §3
[18] = Drug metabolism in pooled human liver microsomes assessed as 2-(4-(5-(azepan-1-yl)pentyloxy)phenyl)propan-1-ol metabolite formation at 50 uM after 2 hrs in presence of NADPH by LC/MS analysis; format: ADME, microsome
Procedure, shortened: (§5)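 Pooled human liver microsomes (1 mg/ml) in 0.1 M Tris-HCl pH 7.4 with compound at 50 μM. After 5 min preincubation at 37 °C, reaction was started with NADPH regeneration system and run 2 h at 37 °C. Stopped with cold methanol and centrifuged. Supernatant analysed by UPLC-ESI tandem quadrupole MS.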

[19] = Safety index, ratio of compound IC50 to doxorubicin IC50 for HEK293 cells after 48 hrs by EZ4U non-radioactive cell proliferation assay; format: ADME, cell-based; details: human, read-out: Ratio IC50
[20] = Safety index, ratio of compound IC50 to doxorubicin IC50 for human IMR32 cells after 48 hrs by EZ4U Non-radioactive cell proliferation assay; format: ADME, cell-based; details: IMR-32 cells, read-out: Ratio IC50
Histamine H3 receptor [21] = biological target: T1, Histamine H3 receptor; experiment: Displacement of [3H]Nalpha-Methylhistamine from recombinant human histamine H3 receptor expressed in HEK293 cell membranes after 90 mins by liquid scintillation counting analysis
Mus musculus [22] = experiment: Neurotoxicity in CF-1 albino mouse assessed as death at 300 mg/kg, ip after 0.5 hrs by rotarod test; format: toxicity, organism-based; details: in vivo; procedure, shortened: as §2
Mus musculus [23] = experiment: Neurotoxicity in CF-1 albino mouse assessed as diarrhea at 300 mg/kg, ip after 0.5 hrs by rotarod test; format: toxicity, organism-based; details: in vivo; procedure, shortened: as §2
Mus musculus [24] = experiment: Neurotoxicity in CF-1 albino mouse assessed as diarrhea at 100 mg/kg, ip after 0.5 hrs by rotarod test; format: toxicity, organism-based; details: in vivo; procedure, shortened: as §2
Mus musculus [25] = experiment: Anticonvulsant activity in CF-1 albino mouse assessed as protection against subcutaneous pentetrazole-induced seizures at 300 mg/kg, ip after 0.5 hrs; format: functional, organism-based
Mus musculus [26] = experiment: Neurotoxicity in CF-1 albino mouse assessed as continuous seizure activity at 300 mg/kg, ip after 0.5 hrs by rotarod test; format: toxicity, organism-based; details: in vivo; procedure, shortened: as §2
Mus musculus [27] = experiment: Neurotoxicity in CF-1 albino mouse assessed as unable to grasp at 30 mg/kg, ip after 0.5 hrs by rotarod test; format: toxicity, organism-based; details: in vivo, 100 mg/kg, in the assay text read “100 mg/kg” for “30 mg/kg”; procedure, shortened: as §3
Mus musculus [28] = experiment: […] in po dosed mouse brain assessed as activation in HA release measured after 90 mins; format: functional; details: 1.5 h
[29] = Drug level in pooled human liver microsomes treated with 50 uM 1-(5-(4-(tert-Pentyl)phenoxy)pentyl)azepane hydrogen oxalate after 2 hrs in presence of NADPH by LC/MS analysis; format: ADME, microsome; procedure, shortened: as §5
Mus musculus [30] = experiment: Neurotoxicity in CF-1 albino mouse assessed as tremor at 30 mg/kg, ip after 0.5 hrs by rotarod test; format: toxicity, organism-based; details: in vivo, 100 mg/kg, in the assay text read “100 mg/kg” for “30 mg/kg”; procedure, shortened: as §3
Mus musculus [31] = experiment: Neurotoxicity in CF-1 albino mouse assessed as continuous seizure activity at 100 mg/kg, ip after 0.5 hrs by rotarod test; format: toxicity, organism-based; details: in vivo; procedure, shortened: as §2
Mus musculus [32] = experiment: Anticonvulsant activity in CF-1 albino mouse assessed as protection against subcutaneous pentetrazole-induced seizures at 300 mg/kg, ip after 4 hrs; format: functional, organism-based
Mus musculus [33] = experiment: Neurotoxicity in CF-1 albino mouse assessed as death at 100 mg/kg, ip after 4 hrs by rotarod test; format: toxicity, organism-based; details: in vivo; procedure, shortened: as §2
Mus musculus [34] = experiment: Neurotoxicity in CF-1 albino mouse assessed as death at 300 mg/kg, ip after 4 hrs by rotarod test; format: toxicity, organism-based; details: in vivo; procedure, shortened: as §2
Mus musculus [35] = experiment: Neurotoxicity in CF-1 albino mouse at 100 mg/kg, ip after 0.5 hrs by rotarod test; format: toxicity, organism-based; details: in vivo; procedure, shortened: as §2

Compound	Ki (Histamine H3 receptor [1]) [nM]	Activity (Mus musculus [2])	Activity (Mus musculus [3])	Activity (Mus musculus [4])	Activity (Mus musculus [5])	Activity (Mus musculus [6])	Activity (Mus musculus [7])	Activity (Mus musculus [8])	Activity (Mus musculus [9])	Activity (Mus musculus [10])	Activity (Mus musculus [12])	Rm [15]	Activity (Mus musculus [16])	further results
CCC(C)(C)c1ccc(OCCCCCCCN2CCCCC2)cc1.O=C(O)C(=O)O	55	inactive	inactive	Active	inactive	Active	inactive	inactive	inactive	inactive	Non-Toxic	2.624	Toxic	Activity (Mus musculus [11]): Toxic; Activity (Mus musculus [13]): Non-Toxic; Activity (Mus musculus [14]): Non-Toxic
CCC(C)(C)c1ccc(OCCCCCN2CCCCCC2)cc1.O=C(O)C(=O)O	21.4	Active	inactive	Active			inactive	inactive	inactive	inactive	Non-Toxic	2.389		IC50 (HEK293): 39400 nM; IC50 (IMR-32): 12300 nM; activity at 25 µM (CYP3A4): 76%; Activity (Mus musculus [17]): Non-Toxic; Drug metabolism [18]: Metabolite_Detected; selectivity ratio at 48 h [19]: 50 to 90; selectivity ratio at 48 h [20]: > 1000
CCC(C)(C)c1ccc(OCCCCN2CCCCCC2)cc1.O=C(O)C(=O)O		inactive	inactive	Active	Active						Non-Toxic	2.292	Toxic	Ki (Histamine H3 receptor [21]): 68 nM; Activity (Mus musculus [22]): Toxic; Activity (Mus musculus [23]): Toxic; Activity (Mus musculus [24]): Toxic
CCC(C)(C)c1ccc(OCCCCN2CCC(C)CC2)cc1.O=C(O)C(=O)O		Active	inactive	Active	inactive		inactive	inactive	Active		Non-Toxic		Toxic	Ki (Histamine H3 receptor [21]): 238 nM; Activity (Mus musculus [25]): Active; Activity (Mus musculus [22]): Toxic; Activity (Mus musculus [23]): Toxic; Activity (Mus musculus [26]): Toxic
CCC(C)(C)c1ccc(OCCCCCCN2CCCCCC2)cc1.O=C(O)C(=O)O	41.2	inactive	inactive	Active	inactive		inactive	inactive	inactive	inactive	Non-Toxic	2.567	Toxic	Activity (Mus musculus [27]): Toxic
Clc1ccc(CCCOCCCN2CCCCC2)cc1 [PITOLISANT]														ED50 (Mus musculus [28]): 1.5 mg/kg
CC(CO)c1ccc(OCCCCCN2CCCCCC2)cc1 (centres undefined)														Drug uptake [29]: Active
CCC(C)(C)c1ccc(OCCCCCCN2CCCC(C)C2)cc1.O=C(O)C(=O)O (centres undefined)	33.8	Active	inactive	Active	Active	Active	inactive	inactive	inactive	inactive	Non-Toxic	2.521	Toxic	Activity (Mus musculus [30]): Toxic; Activity (Mus musculus [31]): Toxic
CCC(C)(C)c1ccc(OCCCCCCCCN2CCC(C)CC2)cc1.O=C(O)C(=O)O	308	Active	inactive		Active	Active	inactive	inactive	inactive	inactive			Toxic	Activity (Mus musculus [25]): inactive; Activity (Mus musculus [32]): inactive; Activity (Mus musculus [11]): Toxic; Activity (Mus musculus [33]): Toxic; Activity (Mus musculus [34]): Toxic; Activity (Mus musculus [35]): Toxic
